The nature of data set [1]: Second-order rate constant for acyl-interchange reactions between glutathione and the compound. The class given is ADME. In short, it runs like this:
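Cell-free reaction with glutathione in 0.1 M potassium phosphate, pH 7.5, 5% ethanol, 25 °C. Under pseudo-first-order conditions (≥10-fold glutathione excess), derived from the first-order loss of reactants followed spectrophotometrically. For the slow ester analogue, taken instead from the initial rate of product appearance (~0.1% reaction) with 15-fold glutathione excess, followed by reverse-phase HPLC.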

The subject of data set [2] is L1210. The experiment in a line: Rate constant from the plots of initial rates of disappearance of the drug inside L1210 cells versus extracellular concentration of prodrug. Conditions: in the assay text read “appearance” for “disappearance”. The class given is functional, Mus musculus. The method, boiled down:
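L1210 suspensions (~1.5 × 10^6 cells/mL) in RPMI 1640/10% heat-inactivated FCS with gentamycin, 37 °C, were given fixed prodrug levels. Aliquots taken over time were spun through silicone oil. Pellets were extracted with 70% ethanol and the glutathione conjugate was measured by C18 reverse-phase HPLC at 260 nm against standard curves. The constant is the slope of initial intracellular appearance rate versus extracellular prodrug concentration.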

The test system of data set [3] is L1210. The experiment in a line: Concentration required to kill 50% L1210 cells. The class given is ADME, cell-based. The following applies: mouse. In short, it runs like this:
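Mouse L1210 leukemia cells in log growth, RPMI 1640 with 10% heat-inactivated fetal calf serum and gentamycin (10 µg/mL), 37 °C, 5% CO2. Seeded at 5000 cells/well with at least five drug levels in triplicate. Fresh drug added every 12 h. Cell density counted by Coulter Counter after 48 h, viability by trypan blue. LC50 (50% cell killing) interpolated from dose-response curve; three experiments on different days.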

In data set [4] the test system is L1210. The experiment in a line: Concentration producing 100% tumor growth inhibition of L1210 cells. The data set is classed as functional. Conditions: Mus musculus. The method, boiled down:
(§1)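 Murine L1210 leukemia cells (NCI tumor repository) in log phase, kept in RPMI 1640 with […], 10% heat-inactivated fetal calf serum and gentamycin (10 µg/mL), 37 °C, 5% CO2. Seeded at 5000 cells/well with at least five drug levels in triplicate. Fresh drug added every 12 h. Cell density counted by Coulter Counter after 48 h. Percentage growth taken against time-zero and no-drug counts. Values interpolated from dose-response curves; mean and SD of three experiments on different days.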

For data set [5], the system named is L1210. The experiment in a line: Concentration producing 50% growth inhibition of L1210 cells. The data set is classed as functional. Conditions: Mus musculus. In short, it runs like this: as §1

For `CC[S+]([O-])C(=O)N(C)c1ccc(Cl)cc1` (stereo unspecified), the k2 in data set [1] amounted to 2.33 M⁻¹ s⁻¹.
For orientation: LC50 means the concentration that kills 50% of the test population. Low values mean a more lethal substance, high ones a less lethal substance. By TGI is commonly meant the concentration giving total growth inhibition. High values mean less potent growth arrest, low ones more potent growth arrest. Usually GI50 stands for the concentration that inhibits growth by half. High values mean less potent growth inhibition, low ones more potent growth inhibition. Consider `Cl.NC(CCC(=O)NC(CSC(=O)N(O)c1ccc(Cl)cc1)C(=O)NCC(=O)OC1CCCC1)C(=O)OC1CCCC1` (stereo unspecified), for which the Rate constant in the data set on L1210 [2] was determined as 0.59 min⁻¹. Further, the median lethal concentration (LC50) in the data set on L1210 [3] came out at 8.3 µM. The compound also registered a TGI in the data set on L1210 [4] of 5.3 µM. The GI50 with L1210 [5] came out at 3.4 µM.
On the same counts, the results for `CCOC(=O)CNC(=O)C(CSC(=O)N(O)c1ccc(Cl)cc1)NC(=O)CCC(N)C(=O)OCC.Cl` (stereo unspecified) are 0.1 min⁻¹, 54 µM, 27 µM and 7 µM.
Regarding `CC[S+]([O-])C(=O)N(O)c1ccc(Cl)cc1` (stereo unspecified), the k2 in data set [1] came to 30.7 M⁻¹ s⁻¹. Besides, the Rate constant with L1210 [2] was found to be 1.41 min⁻¹. In addition, the LC50 with L1210 [3] is 13 µM. In the data set on L1210 [4], net growth stopped (TGI) at 3.9 µM. In addition, it took 0.5 µM to inhibit growth with L1210 [5] by half (GI50).
`CC[S+]([O-])C(=O)N(C)O` (stereo unspecified) displayed a k2 in data set [1] of 9.83 M⁻¹ s⁻¹.
The same measure, in the same setting: then `CCSC(=O)N(O)c1ccc(Cl)cc1`, with 5.83e-06 M⁻¹ s⁻¹.

For the origin of these results see ChEMBL document CHEMBL1132215, “A new method for rapidly generating inhibitors of glyoxalase I inside tumor cells using S-(N-aryl-N-hydroxycarbamoyl)ethylsulfoxides” (J Med Chem, 1999).
